ChEMBL document CHEMBL1240476, “Synthesis and antiproliferative activity of indolizinophthalazine-5,12-dione derivatives, DNA topoisomerase IB inhibitors” (Eur J Med Chem, 2010)

Legend:
[1] = Cytotoxicity against human GLC82 cells after 48 hrs by MTT assay; type: functional, cell-based; conditions: GLC82, 48 h
[2] = test system: NCI-H460; test: Cytotoxicity against human NCI-H460 cells after 48 hrs by MTT assay; type: functional, cell-based; conditions: NCI-H460, 48 h
[3] = test system: MCF7; test: Cytotoxicity against human MCF7 cells after 48 hrs by MTT assay; type: functional, cell-based; conditions: MCF7, 48 h
[4] = Cytotoxicity against human MCF7/ADR cells after 48 hrs by MTT assay; type: functional, cell-based; conditions: NCI/ADR-RES
[5] = Inhibition of topoisomerase 1B-mediated relaxation of supercoiled pBR322 DNA at 125 uM after 30 mins by agarose gel electrophoresis
Outline: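 TOP1-mediated relaxation of supercoiled DNA: enzyme and DNA incubated with serially diluted compound, 1 to 125 across four lanes. Controls were DNA without enzyme or drug, and DNA plus enzyme without drug. Read-out was the supercoiled versus relaxed DNA bands, scored as percent inhibition of TOP1 catalytic activity.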

[6] = Inhibition of topoisomerase 1B-mediated relaxation of supercoiled pBR322 DNA at 1 uM after 30 mins by agarose gel electrophoresis
Outline: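 TOP1 relaxation of supercoiled DNA was run with enzyme, DNA and serially diluted drug (1 to 125). Controls were DNA without enzyme or drug, and DNA plus enzyme without drug. Supercoiled and relaxed DNA bands were resolved by gel and compared.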

Row | SMILES | IC50 [1] | IC50 [2] | IC50 [3] | IC50 [4] | inhibition [5] | inhibition [6]
1 | N#Cc1c2c(n3ccccc13)C(=O)c1cnncc1C2=O | 1.13 µM | 9.32 µM | 1.09 µM | 0.81 µM | 100% | 23%
2 | Cc1c2c(n3ccccc13)C(=O)c1cnncc1C2=O | 1.92 µM | 1.21 µM | 1.67 µM | 14.1 µM |  | 
3 | CC(=O)c1c2c(n3ccccc13)C(=O)c1cnncc1C2=O | 24.7 µM | 21.3 µM |  | 11.2 µM |  | 
4 | CC(=O)c1c2c(n3cccc(F)c13)C(=O)c1cnncc1C2=O | 1.85 µM | 10.6 µM | 10.7 µM | 13.2 µM |  | 
5 | CCOC(=O)c1c2c(n3cccc(O)c13)C(=O)c1cnncc1C2=O | 11.6 µM | 23.5 µM | 20.8 µM | > 25 µM |  | 
6 | CCOC(=O)c1c2c(n3cccc(C)c13)C(=O)c1cnncc1C2=O | 10.3 µM | 1.18 µM | 1.22 µM | 1.55 µM |  | 
7 | COC(=O)c1c2c(n3ccccc13)C(=O)c1cnncc1C2=O | 13.7 µM | 9.94 µM | 23.7 µM | 17 µM |  | 
8 | CCOC(=O)c1c2c(n3cccc(Cl)c13)C(=O)c1cnncc1C2=O | 1.09 µM | 1.44 µM | 1.2 µM | 1.6 µM |  | 
9 | CC[C@@]1(O)C(=O)OCc2c1cc1n(c2=O)Cc2cc3ccccc3nc2-1 [CAMPTOTHECIN] | > 25 µM | > 25 µM |  |  | 73% | 
10 | O=C1c2cnncc2C(=O)c2c1cc1ccccn21 | 10.8 µM | 11.4 µM | 14.7 µM | 11.7 µM |  | 
11 | CCOC(=O)c1c2c(n3ccccc13)C(=O)c1cnncc1C2=O | > 25 µM | > 25 µM | > 25 µM | > 25 µM |  | 
12 | CCOC(=O)c1c2c(n3cc(C)ccc13)C(=O)c1cnncc1C2=O | 9.87 µM | 11.1 µM | 12.2 µM | 18.7 µM |  | 
